Laboratory results reported in ChEMBL document CHEMBL1145212, “Fluorinated diaryl sulfides as serotonin transporter ligands: synthesis, structure-activity relationship study, and in vivo evaluation of fluorine-18-labeled compounds as PET imaging agents” (J Med Chem, 2005).

What was measured:
Rattus norvegicus [1] = assay: Biodistribution of [18F]AFP in rat cerebellum at 60 min postinjection in vivo; assay type: ADME, organism-based; conditions: 1 h
Rattus norvegicus [2] = assay: Biodistribution of [18F]-AFP in rat frontal cortex at 60 min postinjection in vivo; assay type: ADME, organism-based; conditions: 1 h
In short: (§1)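 Male Sprague-Dawley rats, three per time point, received the F-18 radioligand in saline (~20 µCi per rat at injection) by tail vein. Under CO2 anesthesia they were decapitated at 10, 30, 60, 90 or 120 min. Blood and dissected brain regions were weighed and gamma counted. Activity was decay-corrected, and injected dose was corrected for tail residual activity. Uptake was expressed as %ID/g versus injectate standards, mean ± SD.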

Rattus norvegicus [3] = assay: Biodistribution of [18F]AFP in rat frontal cortex at 120 min postinjection in vivo; assay type: ADME, organism-based; conditions: 2 h
Rattus norvegicus [4] = assay: Biodistribution of [18F]AFP in rat blood at 30 min postinjection in vivo; assay type: ADME, organism-based; conditions: 0.5 h
Rattus norvegicus [5] = assay: Biodistribution of [18F]-AFP in rat blood at 120 min postinjection in vivo; assay type: ADME, organism-based; conditions: 2 h; in short: as §1
Rattus norvegicus [6] = assay: Biodistribution of [18F]-AFP in rat cerebellum at 30 min postinjection in vivo; assay type: ADME, organism-based; conditions: 0.5 h; in short: as §1
Rattus norvegicus [7] = assay: Biodistribution of [18F]AFP in rat thalamus at 120 min postinjection in vivo; assay type: ADME, organism-based; conditions: 2 h
Rattus norvegicus [8] = assay: Biodistribution of [18F]AFP in rat striatum at 90 min postinjection in vivo; assay type: ADME, organism-based; conditions: 1.5 h
Rattus norvegicus [9] = assay: Biodistribution of [18F]AFP in rat thalamus at 30 min postinjection in vivo; assay type: ADME, organism-based; conditions: 0.5 h
Rattus norvegicus [10] = assay: Biodistribution of [18F]AFP in rat blood at 90 min postinjection in vivo; assay type: ADME, organism-based; conditions: 1.5 h
Rattus norvegicus [11] = species: Rattus norvegicus; assay: Specific binding of [18F]AFA in thalamus of rat pretreated with compound 7f; n=3; assay type: functional
Rattus norvegicus [12] = species: Rattus norvegicus; assay: Specific binding of [18F]-AFA in frontal cortex of rat pretreated with compound 7f; n=3; assay type: functional
Rattus norvegicus [13] = assay: Biodistribution of [18F]-AFP in rat cerebellum at 10 min postinjection in vivo; assay type: ADME, organism-based; in short: as §1
Rattus norvegicus [14] = assay: Biodistribution of [18F]AFP in rat blood at 10 min postinjection in vivo; assay type: ADME, organism-based
Rattus norvegicus [15] = assay: Biodistribution of [18F]AFP in rat frontal cortex at 90 min postinjection in vivo; assay type: ADME, organism-based; conditions: 1.5 h
Rattus norvegicus [16] = assay: Biodistribution of [18F]AFP in rat hypothalamus at 30 min postinjection in vivo; assay type: ADME, organism-based; conditions: 0.5 h
Rattus norvegicus [17] = assay: Biodistribution of [18F]AFP in rat thalamus at 10 min postinjection in vivo; assay type: ADME, organism-based
Rattus norvegicus [18] = assay: Biodistribution of [18F]AFP in rat striatum at 10 min postinjection in vivo; assay type: ADME, organism-based
Rattus norvegicus [19] = assay: Biodistribution of [18F]AFP in rat hypothalamus at 10 min postinjection in vivo; assay type: ADME, organism-based
Rattus norvegicus [20] = assay: Biodistribution of [18F]AFP in rat hippocampus at 30 min postinjection in vivo; assay type: ADME, organism-based; conditions: 0.5 h
Rattus norvegicus [21] = assay: Biodistribution of [18F]AFP in rat thalamus at 90 min postinjection in vivo; assay type: ADME, organism-based; conditions: 1.5 h
Rattus norvegicus [22] = assay: Biodistribution of [18F]AFP in rat hippocampus at 120 min postinjection in vivo; assay type: ADME, organism-based; conditions: 2 h
Rattus norvegicus [23] = assay: Biodistribution of [18F]AFP in rat cerebellum at 120 min postinjection in vivo; assay type: ADME, organism-based; conditions: 2 h
Rattus norvegicus [24] = assay: Biodistribution of [18F]-AFP in rat hippocampus at 10 min postinjection in vivo; assay type: ADME, organism-based; in short: as §1
Rattus norvegicus [25] = species: Rattus norvegicus; assay: Specific binding of [18F]AFA in hippocampus of rat pretreated with compound 7f; n=3; assay type: functional
Rattus norvegicus [26] = assay: Biodistribution of [18F]AFP in rat thalamus at 60 min postinjection in vivo; assay type: ADME, organism-based; conditions: 1 h
Rattus norvegicus [27] = assay: Biodistribution of [18F]AFP in rat striatum at 120 min postinjection in vivo; assay type: ADME, organism-based; conditions: 2 h
Rattus norvegicus [28] = assay: Biodistribution of [18F]AFP in rat striatum at 30 min postinjection in vivo; assay type: ADME, organism-based; conditions: 0.5 h
Rattus norvegicus [29] = assay: Biodistribution of [18F]-AFP in rat frontal cortex at 30 min postinjection in vivo; assay type: ADME, organism-based; conditions: 0.5 h; in short: as §1
Rattus norvegicus [30] = assay: Biodistribution of [18F]-AFP in rat hippocampus at 60 min postinjection in vivo; assay type: ADME, organism-based; conditions: 1 h; in short: as §1
Rattus norvegicus [31] = assay: Biodistribution of [18F]AFP in rat hypothalamus at 90 min postinjection in vivo; assay type: ADME, organism-based; conditions: 1.5 h
Rattus norvegicus [32] = assay: Biodistribution of [18F]AFP in rat hypothalamus at 120 min postinjection in vivo; assay type: ADME, organism-based; conditions: 2 h
Rattus norvegicus [33] = assay: Biodistribution of [18F]AFP in rat hypothalamus at 60 min postinjection in vivo; assay type: ADME, organism-based; conditions: 1 h
Rattus norvegicus [34] = species: Rattus norvegicus; assay: Specific binding of [18F]AFA in striatum of rat pretreated with compound 7f; n=3; assay type: functional
Rattus norvegicus [35] = assay: Biodistribution of [18F]AFP in rat frontal cortex at 10 min postinjection in vivo; assay type: ADME, organism-based
Rattus norvegicus [36] = assay: Biodistribution of [18F]AFP in rat cerebellum at 90 min postinjection in vivo; assay type: ADME, organism-based; conditions: 1.5 h
Rattus norvegicus [37] = assay: Biodistribution of [18F]AFP in rat blood at 60 min postinjection in vivo; assay type: ADME, organism-based; conditions: 1 h
Rattus norvegicus [38] = species: Rattus norvegicus; assay: Specific binding of [18F]AFA in hypothalamus of rat pretreated with compound 7f; n=3; assay type: functional
Rattus norvegicus [39] = assay: Biodistribution of [18F]AFP in rat striatum 60 min postinjection in vivo; assay type: ADME, organism-based; conditions: 1 h
Rattus norvegicus [40] = assay: Biodistribution of [18F]AFP in rat hippocampus at 90 min postinjection in vivo; assay type: ADME, organism-based; conditions: 1.5 h

**Q.** Which Biodistribution (Rattus norvegicus [1]) does the source give for `CN(C)Cc1ccccc1Sc1ccc(CCC[18F])cc1N` here?
**A.** Its Biodistribution is 0.07 %ID/g.

**Q.** And the Biodistribution (Rattus norvegicus [2])?
**A.** The Biodistribution was 0.12 %ID/g.

**Q.** And the Biodistribution (Rattus norvegicus [3])?
**A.** Its Biodistribution is 0.08 %ID/g.

**Q.** What about the Biodistribution (Rattus norvegicus [4]) of the same molecule?
**A.** Its Biodistribution is 0.15 %ID/g.

**Q.** What about the Biodistribution (Rattus norvegicus [5]) of the same molecule?
**A.** Its Biodistribution is 0.04 %ID/g.

**Q.** What about the Biodistribution (Rattus norvegicus [6]) of the same molecule?
**A.** Its Biodistribution is 0.14 %ID/g.

**Q.** What about the Biodistribution (Rattus norvegicus [7]) of the same molecule?
**A.** The Biodistribution was 0.1 %ID/g.

**Q.** What about the Biodistribution (Rattus norvegicus [8]) of the same molecule?
**A.** Its Biodistribution is 0.08 %ID/g.

**Q.** And the Biodistribution (Rattus norvegicus [9])?
**A.** The Biodistribution was 0.28 %ID/g.

**Q.** What about the Biodistribution (Rattus norvegicus [10]) of the same molecule?
**A.** Its Biodistribution is 0.08 %ID/g.

**Q.** What about the Specific binding (Rattus norvegicus [11]) of the same molecule?
**A.** Its Specific binding is 0.35 %ID/g.

**Q.** What about the Specific binding (Rattus norvegicus [12]) of the same molecule?
**A.** The Specific binding was 0.05 %ID/g.

**Q.** And the Biodistribution (Rattus norvegicus [13])?
**A.** The Biodistribution was 0.31 %ID/g.

**Q.** What about the Biodistribution (Rattus norvegicus [14]) of the same molecule?
**A.** The Biodistribution was 0.18 %ID/g.

**Q.** What about the Biodistribution (Rattus norvegicus [15]) of the same molecule?
**A.** Its Biodistribution is 0.05 %ID/g.

**Q.** What about the Biodistribution (Rattus norvegicus [16]) of the same molecule?
**A.** Its Biodistribution is 0.21 %ID/g.

**Q.** And the Biodistribution (Rattus norvegicus [17])?
**A.** The Biodistribution was 0.44 %ID/g.

**Q.** What about the Biodistribution (Rattus norvegicus [18]) of the same molecule?
**A.** The Biodistribution was 0.41 %ID/g.

**Q.** What about the Biodistribution (Rattus norvegicus [19]) of the same molecule?
**A.** Its Biodistribution is 0.42 %ID/g.

**Q.** And the Biodistribution (Rattus norvegicus [20])?
**A.** The Biodistribution was 0.19 %ID/g.

**Q.** What about the Biodistribution (Rattus norvegicus [21]) of the same molecule?
**A.** The Biodistribution was 0.1 %ID/g.

**Q.** And the Biodistribution (Rattus norvegicus [22])?
**A.** The Biodistribution was 0.08 %ID/g.

**Q.** And the Biodistribution (Rattus norvegicus [23])?
**A.** Its Biodistribution is 0.03 %ID/g.

**Q.** What about the Biodistribution (Rattus norvegicus [24]) of the same molecule?
**A.** Its Biodistribution is 0.36 %ID/g.

**Q.** What about the Specific binding (Rattus norvegicus [25]) of the same molecule?
**A.** Its Specific binding is 0.03 %ID/g.

**Q.** And the Biodistribution (Rattus norvegicus [26])?
**A.** Its Biodistribution is 0.16 %ID/g.

**Q.** What about the Biodistribution (Rattus norvegicus [27]) of the same molecule?
**A.** Its Biodistribution is 0.08 %ID/g.

**Q.** And the Biodistribution (Rattus norvegicus [28])?
**A.** The Biodistribution was 0.21 %ID/g.

**Q.** And the Biodistribution (Rattus norvegicus [29])?
**A.** Its Biodistribution is 0.21 %ID/g.

**Q.** And the Biodistribution (Rattus norvegicus [30])?
**A.** Its Biodistribution is 0.13 %ID/g.

**Q.** What about the Biodistribution (Rattus norvegicus [31]) of the same molecule?
**A.** Its Biodistribution is 0.1 %ID/g.

**Q.** And the Biodistribution (Rattus norvegicus [32])?
**A.** Its Biodistribution is 0.1 %ID/g.

**Q.** And the Biodistribution (Rattus norvegicus [33])?
**A.** The Biodistribution was 0.13 %ID/g.

**Q.** And the Specific binding (Rattus norvegicus [34])?
**A.** The Specific binding was 0.07 %ID/g.

**Q.** And the Biodistribution (Rattus norvegicus [35])?
**A.** The Biodistribution was 0.47 %ID/g.

**Q.** And the Biodistribution (Rattus norvegicus [36])?
**A.** The Biodistribution was 0.03 %ID/g.

**Q.** What about the Biodistribution (Rattus norvegicus [37]) of the same molecule?
**A.** Its Biodistribution is 0.14 %ID/g.

**Q.** And the Specific binding (Rattus norvegicus [38])?
**A.** Its Specific binding is 0.26 %ID/g.

**Q.** What about the Biodistribution (Rattus norvegicus [39]) of the same molecule?
**A.** The Biodistribution was 0.11 %ID/g.

**Q.** What about the Biodistribution (Rattus norvegicus [40]) of the same molecule?
**A.** Its Biodistribution is 0.07 %ID/g.
